Experimental data pooled from the literature.
Lines come from different studies, so protocols differ.
Cell line: A549
Read-out: cell growth or viability

| SMILES | test | setting | IC50 |
| --- | --- | --- | --- |
| CCCCC(=O)Nc1cc(F)c(-c2ccc3ncn(CCC)c(=O)c3c2)cn1 | CCK-8 | 72 h | 1.58 µM |
| O=C(O)c1ccc(NCc2cccc(O)c2)cc1 | resazurin | 72 h | > 100 µM |
| O=C(C=Cc1ccc(OCCOc2ccc(C=CC(=O)c3cccs3)cc2)cc1)c1cccs1 | MTT | 48 h | 273 µM |
| OC1CCN(c2ccc(/C=N/NC(=S)Nc3ccc(Br)cc3)cc2)CC1 | MTT | 24 h | 1.85 µM |
| CCCCn1cnc2ccc(-c3ccc(NC(=O)c4ccccc4)nc3)cc2c1=O | CCK-8 | 72 h | > 10 µM |
| C/C(=N\C(=S)/N=C(\C)c1c(O)c2ccccc2oc1=O)c1c(O)c2ccccc2oc1=O | MTT | 48 h | 6.66 µM |
| CC(=O)Nc1nc2cc(-c3ccc4ncn(Cc5ccccc5)c(=O)c4c3)ccc2s1 | MTT | 72 h | > 20 µM |
| CC(C)[C@@H]1NC(=O)[C@@H](CCCNC(=N)N)NC(=O)[C@H](C)NC(=O)[C@@H](CCCN)NC(=O)[C@H](Cc2ccccc2)NC(=O)[C@@H](Cc2ccccc2)NC1=O | ATP luminescence | 72 h | > 100 µM |
| CCCCn1cnc2ccc(-c3ccc(NC(C)=O)nc3)cc2c1=O | CCK-8 | 72 h | > 10 µM |
| C/C(=N\c1nc(N)nc(/N=C(\C)c2c(O)c3ccccc3oc2=O)n1)c1c(O)c2ccccc2oc1=O | MTT | 48 h | 5.58 µM |
| COc1ccc(C=NNC(=O)c2cc(-c3ccccc3)n(-c3ccc(S(N)(=O)=O)cc3)n2)cc1OC | fluorescence | 48 h | 15.5 µM |
| S=C(N/N=C/c1cccc2cc3ccccc3nc12)Nc1ccccc1 | MTT | 48 h | > 50 µM |
| COc1cccc(CNc2ccc(C(=O)O)cc2)c1O | resazurin | 72 h | > 100 µM |
| COc1cccc(NC(=O)Nc2nc3cc(-c4ccc5ncn(CCN(C)C)c(=O)c5c4)ccc3s2)c1 | MTT | 72 h | 0.91 µM |
| C#Cc1cccc(Nc2ncnc3cc(OCCOC)c(OCCOC)cc23)c1 | MTT | 48 h | 17.3 µM |
| CC(=O)O[C@H]1C(=O)[C@@]2(C)[C@H]([C@H](OC(=O)c3ccccc3)[C@]3(O)C[C@H](OC(=O)[C@H](O)[C@@H](NC(=O)c4ccccc4)c4ccccc4)C(C)=C1C3(C)C)[C@]1(OC(C)=O)CO[C@@H]1C[C@@H]2O | MTT | 72 h | 0.64 µM |
| O=C(NO)Nc1nc2c(Cl)cc(Cl)cc2c(=O)n1-c1ccc(Cl)cc1 | MTT | 48 h | > 200 µM |
| COC(=O)c1cc(C(C)=NNc2nc(-c3ccc(C)cc3)cs2)ccc1O | MTT | 96 h | 9.61 µM |
| COc1cccc(NC(=O)Cn2cc(COc3ncnc4[nH]cnc34)nn2)c1 | MTT | – | 30.2 µM |
| CCCn1cnc2ccc(-c3ccc(NC(=O)CC4CC4)nc3)cc2c1=O | CCK-8 | 72 h | 2.65 µM |
| NNc1nc2ccc(Br)cc2c(=O)n1-c1ccc(F)cc1 | MTT | 48 h | 63.9 µM |
| CC(C)[C@@H]1NC(=O)[C@@H](CCCNC(=N)N)NC(=O)[C@H]([C@@H](C)O)NC(=O)[C@@H](CN)NC(=O)[C@H](Cc2ccccc2)NC(=O)[C@@H](Cc2ccccc2)NC1=O | ATP luminescence | – | 79.8 µM |

| SMILES | test | setting | IC50 |
| --- | --- | --- | --- |
| C/C(=N\C(=N)/N=C(\C)c1c(O)c2ccccc2oc1=O)c1c(O)c2ccccc2oc1=O | MTT | 48 h | 66 µM |
| COc1cccc(NC(=O)Nc2nc3cc(-c4ccc5ncn(CCN6CCOCC6)c(=O)c5c4)ccc3s2)c1 | MTT | 72 h | 1.14 µM |
| OC1CCN(c2ccc(/C=N/NC(=S)NCCc3ccccc3)cc2)CC1 | MTT | 24 h | 1.33 µM |
| CCCn1cnc2ccc(-c3ccc(NC(=O)CC4CCC4)nc3)cc2c1=O | CCK-8 | 72 h | > 10 µM |
| O=C(Nc1ccc(C(F)(F)F)cc1)Nc1nc2cc(-c3ccc4ncn(CCN5CCOCC5)c(=O)c4c3)ccc2s1 | MTT | 72 h | 2.01 µM |
| COc1cccc2c1C(=O)c1c(O)c3c(c(O)c1C2=O)C[C@@](O)(C(=O)CO)C[C@@H]3O[C@H]1C[C@H](N)[C@H](O)[C@H](C)O1 | MTT | 24 h | 0.69 µg/mL |
| COc1cccc2c1C(=O)c1c(O)c3c(c(O)c1C2=O)C[C@@](O)(C(=O)CO)C[C@@H]3O[C@H]1C[C@H](N)[C@H](O)[C@H](C)O1 | – | 96 h | 0.236 µM |
| NS(=O)(=O)c1ccc(-n2nc(-c3nnc(CCl)o3)cc2-c2ccccc2)cc1 | fluorescence | 48 h | 22.3 µM |
| C(=N\Nc1cc(N/N=C/c2ccc3ccccc3n2)nc(-c2ccccc2)n1)/c1ccc2ccccc2n1 | MTT | 48 h | 7.32 µM |
| CCCCn1cnc2ccc(-c3ccc(NC(=O)NC(C)(C)C)nc3)cc2c1=O | CCK-8 | 72 h | > 10 µM |
| O=C(Nc1ccc(Cl)cc1)Nc1nc2cc(-c3ccc4ncn(Cc5ccccc5)c(=O)c4c3)ccc2s1 | MTT | 72 h | > 20 µM |
| O=C(O)c1ccc(NCc2ccc([N+](=O)[O-])cc2)cc1 | resazurin | 72 h | > 100 µM |
| Cc1cc(NS(=O)(=O)c2ccc(NC(=O)/C(C#N)=C/c3ccc(N4CCOCC4)cc3)cc2)no1 | MTT | 48 h | 109 µM |
| CCCCC(=O)Nc1ccc(-c2ccc3ncn(C4CC4)c(=O)c3c2)cn1 | CCK-8 | 72 h | > 10 µM |
| O=[N+]([O-])c1ccc(NC(=S)N/N=C/c2cccc3cc4ccccc4nc23)cc1 | MTT | 48 h | > 50 µM |
| OC1CCN(c2ccc(/C=N/NC(=S)NCc3ccc(Cl)cc3)cc2)CC1 | MTT | 24 h | 1.46 µM |
| CCCC(C)C(=O)Nc1ccc(-c2ccc3ncn(CCC)c(=O)c3c2)cn1 (centres unmarked) | CCK-8 | 72 h | 9.85 µM |
| O=c1[nH]cc(F)c(=O)[nH]1 | MTT | 48 h | 42.5 µM |
| CC(C)NC(=O)Nc1nc2cc(-c3ccc4ncn(Cc5ccccc5)c(=O)c4c3)ccc2s1 | MTT | 72 h | > 20 µM |
| COc1cccc(CNc2ccc(C(=O)O)cc2)c1 | resazurin | 72 h | > 100 µM |
| COc1ccc(C(=O)Nc2nc3cc(-c4ccc5ncn(Cc6ccccc6)c(=O)c5c4)ccc3s2)cc1 | MTT | 72 h | > 20 µM |
| O=C(N[C@@H](CSCc1nc2cc([N+](=O)[O-])ccc2[nH]1)C(=O)NO)c1ccccc1 | MTT | 48 h | < 500 µM |
